Measured values: ChEMBL document CHEMBL3351805, “Giffonins A-I, antioxidant cyclized diarylheptanoids from the leaves of the hazelnut tree (Corylus avellana), source of the Italian PGI product "Nocciola di Giffoni"” (J Nat Prod, 2015)

Legend:
[1] = test system: Plasma; test: Antioxidant activity in human plasma assessed as H2O2-induced lipid peroxidation at 10 uM after 30 mins by TBARS assay; assay type: functional, cell-free
Summary of the method: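 Fresh plasma from medication-free human donors, incubated 30 min at 37 °C with compound (final 0.1–100 μM; DMSO <0.05% final) plus 2 mM H₂O₂. Stopped on ice, then mixed with an equal volume of cold 20% TCA in 0.6 M HCl and spun. Supernatant heated 15 min with 0.12 M TBA in 0.26 M Tris pH 7.0. TBARS read at 532 nm (ε = 156 000 M⁻¹ cm⁻¹). n=3 independent experiments.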

[2] = test system: Plasma; test: Antioxidant activity in human plasma assessed as H2O2/Fe2+-induced lipid peroxidation at 10 uM after 30 mins by TBARS assay; assay type: functional, cell-free
Summary of the method: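 Reaction stopped on ice; TCA/HCl precipitation, centrifugation at 1200g. Supernatant boiled 15 min with thiobarbituric acid in Tris pH 7.0. A532 converted to TBARS via ε = 156 000 M⁻¹ cm⁻¹. Three independent experiments; paired Student's t test.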

Row | Compound | inhibition [1] [%] | inhibition [2] [%]
1 | COc1c2cc(c(OC)c1O)Oc1ccc(cc1)CC[C@@H](O)/C=C/C=C\2 | 37.6 | 35.5
2 | COc1c2cc(c(OC)c1O)Oc1ccc(cc1)[C@@H](O)CC(=O)CC/C=C/2 | 2.2 | 7.3
3 | COc1c2cc(c(OC)c1O)Oc1ccc(cc1)CCC(=O)C[C@@H](O)/C=C\2 | 12.1 | 12
4 | COc1c2cc(c(OC)c1O)Oc1ccc(cc1)CCCC[C@@H](O)/C=C\2 | 20.8 | 30.8
5 | COc1c2cc(c(OC)c1O)Oc1ccc(cc1)CC[C@@H](O)CC/C=C\2 | 16.4 | 28.2
6 | O=C1/C=C/CCc2ccc(O[C@@H]3O[C@H](CO)[C@@H](O)[C@H](O)[C@H]3O)c(c2)-c2cc(ccc2O[C@@H]2OC[C@H](O)[C@H](O)[C@H]2O)CC1 | 12.6 | 18.1
7 | COc1c2cc(c(OC)c1O)Oc1ccc(cc1)CCC(=O)CC/C=C/2 | 8.1 | 36.8
8 | COc1c2cc(c(OC)c1O)Oc1ccc(cc1)CCC(=O)CC/C=C\2 | 64.3 | 63.2
9 | COc1c(O)cc2cc1Oc1ccc(cc1)CC[C@@H](O)/C=C/C=C\2 | 55.8 | 50.6
10 | COc1cc(/C=C/C(=O)CC(=O)/C=C/c2ccc(O)c(OC)c2)ccc1O | 19.2 | 18.6
